Test results from ChEMBL document CHEMBL4513216, “Probing the Open Global Health Chemical Diversity Library for Multistage-Active Starting Points for Next-Generation Antimalarials” (ACS Infect Dis, 2020).

Assay: Toxicity liver stage against HepG2, at 10uM
Type: cell-based
Design: test concentration 10 uM, cell line HepG2-A16-CD81EGFP
Conditions: human, HepG2-A16-CD81EGFP cells; read-out: INHIBITION
Summary of the method: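 Uninfected HepG2-A16-CD81EGFP cells, 3 × 10^3 per well, 1536-well, plated on prespotted compound at 10 μM final, parasite-free screening media added to match infected plates; puromycin 10 μM positive, DMSO 0.5% negative; run in parallel with 48 h PbLuc assay at 37 °C, 5% CO2; viability by CellTiter-Glo luminescence, normalized to controls.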

| Structure (SMILES) | cytotoxicity at 10 µM [%] |
| --- | --- |
| O=C(NC[C@H]1OC[C@@H](NCc2ccccc2)[C@@H]1O)Nc1ccc(F)cc1 | -10.8 |
| CCN1Cc2cc(OC)ccc2N(CC(C)(C)O)CCC1=O | -12.2 |
| CC(C)NC(=O)Cc1cnc(-n2cccc2)s1 | -4.6 |
| CCc1c(C)sc2nc3n(CCN4CCOCC4)nc(SC)n3c(=O)c12 | 1.09 |
| NC(=O)CSc1nnc2[nH]c(=O)c3c(n12)CCCC3 | -4.44 |
| O=c1c2cn[nH]c2nc(SCCN2CCCC2)n1-c1ccccc1 | -2.03 |
| Cc1ccc(C)c(NCc2nc3n(n2)CCCCC3)c1 | 6.39 |
| CNc1[nH]nc(N)c1NC(=O)c1ccccc1 | 9.96 |
| Cc1nn(C)c2cnn(Cc3ccc(C(=O)NCC4CCCO4)o3)c12 (stereo not drawn) | 9.37 |
| CC(=O)N1CCCC1CCc1ccc(Cl)nn1 (stereo not drawn) | 3.39 |
| CN(C)c1cncc(C2CCCN(c3cnccn3)C2)n1 (stereo not drawn) | 2.45 |
| Cc1nc(CN2CCCC(c3cnccn3)C2)cs1 (stereo not drawn) | -4.18 |
| Cn1nc(C2CC2)cc1C(=O)N1CCC(c2nnsc2S(C)(=O)=O)CC1 | -0.81 |
| COc1ccc2c(c1)C(=O)NC1(CC2)CCN(Cc2ccccn2)C1 (stereo not drawn) | 4.51 |
| CN(C1CCCN(c2ccccn2)C1)S(=O)(=O)N1CCOCC1 (stereo not drawn) | 8.09 |
| O=C1CC2(CCN(C(=O)c3ccccn3)C2)Nc2ccccc2N1 (stereo not drawn) | 10.9 |
| O=C(c1ccc(=O)[nH]n1)N1CCCC1C1CCCC1 (stereo not drawn) | -7.09 |
| NC(=O)N1CCC(NCc2cc(C(F)(F)F)ccc2Cl)CC1 | -0.651 |
| O=C(CCc1nnc(-c2ccccc2)o1)N1CCCC1c1ccccn1 (stereo not drawn) | -5.82 |
| CCn1cnc2c(c(Br)nn2C)c1=O | 4.37 |
| CCc1nnc(CN2CCc3ccc(S(N)(=O)=O)cc32)o1 | 1.41 |
| CCN(CC(C)C#N)C(=O)CNc1cc(Cl)ccc1C(N)=O (stereo not drawn) | 17.6 |
| Cc1oc(C(=O)Nc2ccccc2F)cc1S(N)(=O)=O | -1.07 |

| Structure (SMILES) | cytotoxicity at 10 µM [%] |
| --- | --- |
| COC(=O)c1ccoc1CN(C)CC(=O)NC1CCS(=O)(=O)C1 (stereo not drawn) | -14.2 |
| Cc1cc(S(=O)(=O)N2CCOCC2C#N)ccc1F (stereo not drawn) | 57.3 |
| Cc1noc(C)c1CCCNC(=O)Nc1cccc([S+](C)[O-])c1 (stereo not drawn) | -0.595 |
| Cc1noc(C)c1C(=O)N(C)C(C)c1ccncc1 (stereo not drawn) | 0.66 |
| CC(C)c1nc2cc(NC(=O)Cn3ccc(=O)[nH]c3=O)ccc2o1 | 1.73 |
| COc1c(F)cc(NC(=O)N2CCC(CSC)C2)cc1F (stereo not drawn) | 10.2 |
| O=C(Cc1csc(Cc2ccccn2)n1)NCCCN1CCCC1=O | -6.29 |
| CC(NC(=O)N1CCc2ccccc21)c1nncn1C (stereo not drawn) | -5.3 |
| COc1cc(C(C)NCc2c[nH]nc2C)ccc1OCCO (stereo not drawn) | -7.47 |
| COCc1cccc(C(=O)N2CCN(C3=NCC(C)(C)S3)CC2)c1 | 4.65 |
| Cc1cccc(OC(C)C(=O)NCC2(N(C)C)CCCC2)c1 (stereo not drawn) | -13.4 |
| Cc1ccc(C(=O)Nc2ccc(N3CCC(O)CC3)c(C#N)c2)s1 | -5.71 |
| c1csc(-c2nc(CN3CCCC3Cn3cccn3)co2)c1 (stereo not drawn) | 11.1 |
| COCC(NC(=O)c1ccoc1C)c1cccc(C(F)(F)F)c1 (stereo not drawn) | -5.95 |
| CC(C)C(=O)NC1CCN(CCO)CC1 | -8.84 |
| Cc1ccc(CC(=O)NCC(Cc2ccc(F)cc2)C(N)=O)cn1 (stereo not drawn) | 12 |
| COc1ccc(CNC(=O)NC(C)(CO)C2CC2)c(C(F)(F)F)c1 (stereo not drawn) | 8.48 |
| N#Cc1nccnc1N1CCC(c2nc(C(F)(F)F)c[nH]2)CC1 | 4.25 |
| COCCOCC(=O)NC(C#N)c1ccccc1C (stereo not drawn) | -1.65 |
| NC(=O)CCn1ccc(NC(=O)C2(c3ccc(F)cc3)CCC2)n1 | -1.03 |
| CCn1c(C)cc(C(=O)NCc2ccc(CS(C)(=O)=O)cc2)c1C | -16.9 |
| Cc1cccc(C(=O)N2CCCC2c2c(C)n[nH]c2C)c1 (stereo not drawn) | 8.58 |
| CC(=O)NCCCSCCOc1cccc(C#N)c1 | 11.4 |

| Structure (SMILES) | cytotoxicity at 10 µM [%] |
| --- | --- |
| COc1ccc(OCC(=O)NS(=O)(=O)c2ccc(Cl)s2)cc1 | 14.1 |
| CCc1nnsc1C(=O)N1CCN(CC(O)CC)CC1 (stereo not drawn) | -6.06 |
| COc1c(C)cnc(CN(C)C(=O)c2cccc(NC(N)=O)c2)c1C | -8.94 |
| COc1cccc(F)c1C(C)NC(=O)NCc1cc(C(C)C)no1 (stereo not drawn) | 4.25 |
| CN(C)C(CNCc1nc(-c2ccsc2)no1)c1ccsc1 (stereo not drawn) | -1.63 |
| O=C(c1c(F)cc(Br)cc1F)N1CCc2cnccc21 | -10.1 |
| Cc1nc2ccccc2n1CCNCc1cccc(C#N)c1 | -0.591 |
| N#Cc1c(F)cccc1N1CCC(C(=O)Nc2nccs2)CC1 | 0.329 |
| Cc1ccc2cccc(S(=O)(=O)N(C)CC3CCN(C)CC3)c2n1 | -1.6 |
| CCc1noc(CN(CC(=O)N2CCCCC2)c2cccc(C)c2)n1 | -6.61 |
| COc1ccc(Br)cc1CN(C)c1nc2c(cnn2C)c(=O)[nH]1 | 48.1 |
| CCc1nc(CNc2ccc(F)c(F)c2)no1 | 5.49 |
| CNC(=O)N1C[C@H]2N(c3ncccn3)CCC[C@@]2(C(=O)NCC2CC2)C1 | -101 |
| COCC(=O)N1CCC2(CCCN(Cc3ccc(Cl)cc3)CC2)CC1 | -0.153 |
| CN(C)CCn1ccnc1C1CCCN(c2ncc(Cl)cc2F)C1 (stereo not drawn) | -1.75 |
| CC(C)CCn1cc(C(C(=O)O)N2CCSCC2)cn1 (stereo not drawn) | -1.17 |
| CC(C)c1cc(C2CCCN2C(=O)CN2C(=O)OC(C)(C)C2=O)no1 (stereo not drawn) | -7.71 |
| Cc1cccc(CC(=O)N2CCCC(N(C)CCCN(C)C)C2)c1 (stereo not drawn) | -0.655 |
| COc1cc(CN2CCCC(Nc3cccc(F)c3)C2)cc(Cl)c1O (stereo not drawn) | -0.476 |
| COc1cc(C)cc(C(C(=O)O)N(C)Cc2ccon2)c1OC (stereo not drawn) | -3.41 |
| Cc1nc(Cn2c(=O)cnc3ccccc32)n(C)n1 | -0.825 |
| CCCc1nc(C(=O)N2CCN(S(=O)(=O)CC)CC2)cs1 | -14.5 |
| CCN1C[C@@H](C(=O)O)[C@H](c2cccc(OC)c2)C1 | -19 |

| Structure (SMILES) | cytotoxicity at 10 µM [%] |
| --- | --- |
| COc1ncc(CN2CCC3(CCCN(CC4CCC4)C3)C2)cn1 (stereo not drawn) | -1.95 |
| c1cn(CCn2cnnc2)c(-c2cc3n(n2)CCCNC3)n1 | -0.309 |
| CC(CN(C)Cc1cccc(-n2cccn2)c1)C(F)(F)F (stereo not drawn) | 1.55 |
| CSCCC1c2nc[nH]c2CCN1Cc1[nH]c2ccc(F)cc2c1C (stereo not drawn) | -5.65 |
| COCCN(Cc1ccccn1)C(=O)C1CCCCCN1C (stereo not drawn) | 6.32 |
| Cc1cc2[nH]cc(C(=O)N3CCCCC3c3ccc(F)cc3)c(=O)n2n1 (stereo not drawn) | 4.19 |
| CCc1cnc(N2CCCC(CCC(N)=O)C2)nc1 (stereo not drawn) | 2.25 |
| CCc1nnc(CN2CCC3(CC2)Nc2ccccc2NC3=O)o1 | -6.96 |
| Cc1ccc2c(c1)OC(C)(C)CC2NC(=O)C1CCN(C)CC1 (stereo not drawn) | -1.71 |
| CN(Cc1ccc(-n2cncn2)cc1)Cc1ncc[nH]1 | 4.67 |
| COCCN1CCC2(CCC1=O)CN(C1CCOCC1)CCN2C (stereo not drawn) | 0.0227 |
| CCN(Cc1noc(C)n1)C(=O)CC1C(=O)NCCN1CC(C)(C)C (stereo not drawn) | 2.78 |
| Cn1nccc1C(=O)N1CCC(n2cc(-c3ccsc3)nn2)CC1 | -3.44 |
| O=C(c1ccsc1)N1C[C@@H](CN2CCCC2)[C@@H](CO)C1 | 15.2 |
| COc1ccccc1OCc1cc(C(=O)N2CC=CC2C(C)C)n[nH]1 (stereo not drawn) | -2.72 |
| Cc1cccc(CN2CCc3c(nc(N4CCCCC4C)[nH]c3=O)C2)n1 (stereo not drawn) | -0.336 |
| Cc1cn[nH]c1C1CCCCN1C(=O)CCN1CCCCCC1 (stereo not drawn) | 5.7 |
| Cc1cc(C(=O)N2CCCC(C)C2)ccc1NCc1nc(C(C)C)no1 (stereo not drawn) | -9.84 |
| CNC(=O)c1ccc(C(=O)N2CCCC(n3ccnc3)C2)cn1 (stereo not drawn) | -8.89 |
| CCCOCC(=O)NS(=O)(=O)c1ccc2c(c1)OCCO2 | -6.46 |
| CSc1nccn1-c1cccc(C(=O)NCC(F)(F)F)c1 | -0.312 |
| CCOC(=O)c1sc2ccsc2c1CNC(=O)C(C)OC (stereo not drawn) | -4.07 |
| Cc1noc(Cl)c1CC(=O)N1CCC(Nc2cccnn2)CC1 | -4.72 |

| Structure (SMILES) | cytotoxicity at 10 µM [%] |
| --- | --- |
| CCn1cc(NC(=O)C2CCN(Cc3noc(C4CC4)n3)CC2)cn1 | -1.41 |
| CCc1noc(CN2CCCC(Cn3nc(C)nc3C)C2)n1 (stereo not drawn) | -6.31 |
| CCC(C)(C)NC(=O)CN(C)C(c1cccc(F)c1)c1ccccn1 (stereo not drawn) | -3.15 |
| CC(=O)NCCc1ccc(C(=O)N2CCCC2c2cnn(C)c2)cc1 (stereo not drawn) | -4.74 |
| Cc1nc(-c2ccccc2)sc1C(=O)NCCNc1ncccn1 | 0.273 |
| COCCCNC(=O)CN(C)C(=O)c1cc(C)sc1C | -2.58 |
| NC(=O)c1csc(C(=O)N2CCCCC2Cn2cccn2)c1 (stereo not drawn) | -3.56 |
| O=C(C1CCCCN1Cc1nc(-c2ccco2)no1)N1CCCC1 (stereo not drawn) | -4.64 |
| O=C(NCCn1ccnc1)N1CCCC1c1ccsc1 (stereo not drawn) | -6.05 |
| CCC1CN(c2nnc(C)c(C)c2C#N)CCO1 (stereo not drawn) | -0.678 |
| Cc1nnc(N2CCOC(Cn3cccn3)C2)c(C#N)c1C (stereo not drawn) | -8.47 |
| C=C(Cl)CN1CCC(C(=O)c2cc(F)ccc2F)CC1 | -7.26 |
| COc1ccc(COCC(O)CNC(=O)c2cc(C)cc(C)c2)cc1 (stereo not drawn) | 0.385 |
| CCCc1nc(CN2CCN(Cc3noc(CCC)n3)CC2)no1 | -0.914 |
| CCc1n[nH]c(C2CN(C(=O)c3nc(C)n4ccccc34)CCO2)n1 (stereo not drawn) | -11.2 |
| COc1ccc(C)cc1CSCCn1nc2ccccn2c1=O | 1.03 |
| Cn1cc([C@@H]2CN(S(=O)(=O)c3ccccc3F)C[C@H]2N)c2ccncc21 | 6.13 |
| O=C(CN1CC(c2nc(-c3ccco3)no2)C1)NCC1CCCO1 (stereo not drawn) | 2.21 |
| O=C(NCCc1cccs1)[C@H]1CO[C@H]2CCN(CC3CC3)C[C@H]2C1 | -103 |
| CCN1C[C@@H]2[C@@H](OC)CCN(S(=O)(=O)c3ccccc3)[C@@H]2C1 | -2.7 |
| Cc1cc(C(=O)N2C[C@@H]3CC[C@H]2CN(C)C3)ccc1Cl | -8.23 |
